This is a sample that favours compounds with a hit; in the whole collection about 3.8% have one here.
Yeast growth inh – chemicals that inhibit yeast BB579 growth in restrictive medium (lifespan-shortening candidates) | S. cerevisiae BB579 growth, OD615, 48 h | inhibition, % at 10 µM | 0.51% of 140,000 active;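 active = inhibition above a set limit, 3 SD over the mean compound inhibition, cut at about 44% in these data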
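controls = amphotericin B 10 µg/mL, positive | assay system = DeaD yeast strain BB579 | schedule = 48 h compound exposure at 30 °C after 4 h preincubation | detection = OD615 turbidity measurement | medium = restrictive CSMM-D medium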
Measles CPE – protection of cells from measles virus; Measles virus-infected cells, CPE protection, absorbance; protection (pct of control), % at 4 µM; 1.5% of 140,000 active; in the data active = protection mostly above about 24%, no sharp cut-off; inactive = mostly below about 26%
RAM network inh – yeast RAM network inhibition | S. cerevisiae dse1pr::URA3 reporter, 5-FOA growth OD615, 2 d; analog-sensitive cbk1-as2 kinase mutant strain | inhibition, % at 50 µM | 1.8% of 190,000 active;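 active = inhibition above a set limit, 3 SD over mean compound inhibition, cut at about 8.4% in these data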;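 also: inhibition rescues growth on 5-FOA so higher OD means more RAM inhibition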
Yeast lifespan up – extends the lifespan of yeast; S. cerevisiae growth with nicotinamide, OD615; deaD strain in restrictive glucose medium; inhibition of the nicotinamide effect, % at 10 µM; 0.68% of 130,000 active; AID 775;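 active = inhibition above a set limit, placed 3 SD over the median of all compounds, cut at about 26% in these data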
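Buffer or medium: CSMM-D glucose medium, restrictive; test system: modified budding yeast, DeaD strain; compound: single dose 10 µM compound, 0.25% DMSO; schedule: culture preincubation 4 h, compound exposure 48 h, both 30 °C; detection: optical density (absorbance) at 615 nm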
RAM 5-FOA – RAM network inhibition, efflux-deficient strain. shares compounds with RAM network inh. S. cerevisiae efflux-deficient reporter strain, 5-FOA growth OD615, 2 days. max inhibition, %. 1,200 tested, under 10 active. AID 1305; call rule not given here
Each line names hits and unclear results; the compound was inactive in the other large screens (follow-up assays come after a bar, where shown).

C1CCN(Cc2nnnn2CC2CCCO2)CC1 (stereo not drawn)	none (no result: Yeast growth inh, Measles CPE, Yeast lifespan up)
O=C(COc1ccc(Cl)cc1)NNC(=O)c1cccnc1	none (no result: Yeast growth inh, Measles CPE, Yeast lifespan up)
N#C/C(=C\c1ccc(-c2ccc(S(=O)(=O)N3CCOCC3)cc2)o1)C(=O)NC1CC1	RAM network inh 13 | RAM 5-FOA inactive
CCOCCCNC(=S)N1CCCN(c2nc3c(C)c(C)ccc3cc2C#N)CC1	RAM network inh 22 (no result: Yeast growth inh, Measles CPE, Yeast lifespan up) | RAM 5-FOA inactive
O=C(COC(=O)CNS(=O)(=O)c1ccc2ccccc2c1)Nc1ccccc1Sc1ccccc1	RAM network inh 22.6 | RAM 5-FOA inactive
Cc1ccc(NC(=O)C(Nc2ccccc2)c2ccccc2)cc1 (stereo not drawn)	none
Nc1ncnc(Sc2ccccc2)c1[N+](=O)[O-]	RAM network inh 73 | RAM 5-FOA inactive
Cc1cc(NC(=O)CSc2nc3ccsc3c(=O)n2Cc2ccccn2)n[nH]1	RAM network inh 20 | RAM 5-FOA inactive
COc1ccc(/C=C2\SC(=S)N(C(Cc3ccccc3)C(=O)O)C2=O)cc1 (stereo not drawn)	RAM network inh 34 (no result: Yeast growth inh, Measles CPE, Yeast lifespan up) | RAM 5-FOA inactive
COc1cccc(N/C(SCc2ccccc2F)=C(/C#N)C(=O)NCc2cccs2)c1	RAM network inh 16 | RAM 5-FOA inactive
Cc1cccc(CSc2nc3sc(C)c(C)c3c(=O)n2Cc2ccco2)c1	RAM network inh 22.3 | RAM 5-FOA inactive
CC(C)(C)c1ccc(/C=C2\SC(=O)N(CCNC(=O)c3cccc(S(=O)(=O)N4CCOCC4)c3)C2=O)cc1	none
Cc1ccc(CSc2nc3sc(C)c(C)c3c(=O)n2Cc2ccco2)cc1	RAM network inh 17.1 | RAM 5-FOA inactive
O=C(NCC1CCCO1)C(c1ccccn1)N(Cc1ccccc1Cl)C(=O)CN1C(=O)c2ccccc2S1(=O)=O (stereo not drawn)	none (no result: Yeast growth inh, Measles CPE, Yeast lifespan up)
CCOC(=O)/C=C1\SCC(=O)N1CC(=O)NC(C)c1ccc(F)cc1 (stereo not drawn)	none
COc1cccc(-c2cc(C(F)(F)F)nc(N3CCN(c4ccccc4)CC3)n2)c1	RAM network inh 16 | RAM 5-FOA inactive
CCC(C)c1ccccc1NC(=O)CN1CCN(C/C=C/c2ccccc2)CC1 (stereo not drawn)	none
CC(C)c1ccc(-n2cnn(-c3ncccc3[N+](=O)[O-])c2=O)cc1	none (no result: Yeast growth inh, Measles CPE, Yeast lifespan up)
COc1cc(CNn2cn[nH]c2=S)cc(Cl)c1OCc1ccc(F)cc1	none
CN(C)c1ccc(N/C(=N\S(=O)(=O)c2cccs2)c2ccccc2)cc1	none
CCN(CC(=O)NCc1ccc(Cl)cc1)C(=O)c1ccc(S(=O)(=O)N(C)C)cc1	none (no result: Yeast growth inh, Measles CPE, Yeast lifespan up)
O=C(CCNC(=O)c1ccccc1Cl)Nc1nc(-c2ccc3ccccc3c2)cs1	none
Cc1ccccc1CSCCNS(C)(=O)=O	none
S=C(NCC1CCCCC1)Nc1ccc(Oc2ccccc2)cc1	Yeast growth inh 48.9, RAM network inh 14.8 | RAM 5-FOA inactive
COc1ccc(/C=C2\SC(=O)N(CCC(=O)Nc3ccccc3)C2=O)cc1OC	RAM network inh 13.0 | RAM 5-FOA inactive
O=C1c2ccccc2C(=O)N1CCCc1c[nH]c2ccc(Cl)cc12	none
CNC(=S)NCc1ccc2[nH]c(C)cc2c1	none (no result: Yeast growth inh, Measles CPE, Yeast lifespan up)
Cc1noc(NS(=O)(=O)c2ccc(N/C=C\C(=O)c3ccc(Br)cc3)cc2)c1C	RAM network inh 12 (no result: Yeast growth inh, Measles CPE, Yeast lifespan up) | RAM 5-FOA inactive
Cc1cc(C)c(C)c(S(=O)(=O)N2CCC(C(=O)Nc3ccccc3N3CCOCC3)CC2)c1C	none
Cc1ccc(S(=O)(=O)Cc2c(C)noc2C)cc1	none
COc1ccccc1-c1nc2ccccc2nc1-c1ccccc1OC	none
Cc1cccc(C(=O)NCC(c2ccc(F)cc2)N2CCOCC2)c1 (stereo not drawn)	none (no result: Yeast growth inh, Measles CPE, Yeast lifespan up)
COc1ccccc1-c1cc(C(F)(F)F)nc(S(C)(=O)=O)n1	none
COc1ccccc1NC(=O)CSc1nnc(-c2ccco2)n1Cc1ccco1	none
CC(=O)c1c(C)[nH]c(C(=O)COC(=O)CCSc2ccccc2)c1C	none
Cc1ccc(C(=O)NCCSCc2ccc(Cl)cc2Cl)cc1[N+](=O)[O-]	RAM network inh 14 | RAM 5-FOA inactive
Cc1cccc(Sc2nc(-c3ccccc3)ncc2C(=O)O)c1	none (no result: Yeast growth inh, Measles CPE, Yeast lifespan up)
COCc1[nH][nH]c(=O)c1/C=N/N1CCOCC1	none (no result: Yeast growth inh, Measles CPE, Yeast lifespan up)
COc1cccc(CNC(=O)CN2C(=O)CC(c3ccccc3)=Nc3ccccc32)c1	RAM network inh 12.6 (no result: Yeast growth inh, Measles CPE, Yeast lifespan up) | RAM 5-FOA inactive
CCCCN(CC(=O)NCc1ccc(Cl)cc1)S(=O)(=O)c1ccc2c(c1)OCCO2	RAM network inh 13.3 | RAM 5-FOA inactive
O=C(c1oc2ccccc2c1CSCc1ccccc1)N1CCN(c2ncccn2)CC1	RAM network inh 12.4 | RAM 5-FOA inactive
Clc1cccc(Cl)c1CSc1nnc(-c2sccc2-n2cccc2)o1	RAM network inh 17 | RAM 5-FOA inactive
CN(c1ccc(C(=O)NCCSC(C)(C)C)cc1)S(=O)(=O)c1ccccc1	none (no result: Yeast growth inh, Measles CPE, Yeast lifespan up)
CCOC(=O)C(C)Sc1cc(CS(=O)(=O)c2ccccc2)nc(-c2ccccc2)n1 (stereo not drawn)	RAM network inh 11.8 | RAM 5-FOA inactive
O=C1OCC=C1NNC(=O)c1cccnc1	none (no result: Yeast growth inh, Measles CPE, Yeast lifespan up)
O=C(Nc1cc(Sc2ccccn2)cc([N+](=O)[O-])c1)c1cccc(Cl)c1	RAM network inh 11.8 | RAM 5-FOA inactive
Cc1cc2ccccc2c(=O)[nH]1	none
O=C(O/N=C\c1ccc(N2CCCCC2)c([N+](=O)[O-])c1)c1c(F)cccc1F	none
N#C/C(=C\c1cn(CCOc2ccccc2)c2ccccc12)C(=O)NCC1CCCO1 (stereo not drawn)	RAM network inh 16 | RAM 5-FOA inactive
O=C(Nc1cccc(C(F)(F)F)c1)NC1CCCCC1	none
O=C(O)c1ccc(NC(=S)NC(=O)c2ccc(-c3ccccc3)cc2)cc1	none (no result: Yeast growth inh, Measles CPE, Yeast lifespan up)
CCNc1ccc(S(=O)(=O)N(C)C)cc1NCC(=O)Nc1ccc(F)c(Cl)c1	none
Cc1cccc(N/C(N)=N/c2nc(C(F)(F)F)cc(=O)[nH]2)c1C	none
CCCCOn1c(C)c(C(=O)OCC)c2c3no[n+]([O-])c3ccc21	RAM network inh 12 | RAM 5-FOA inactive
Cc1ccc(NC(=O)COC(=O)COc2ccc(Cl)cc2C)c([N+](=O)[O-])c1	RAM network inh 12 | RAM 5-FOA inactive
CCCCNS(=O)(=O)c1ccc(NC(=O)C(Sc2ccccc2)c2ccccc2)cc1 (stereo not drawn)	RAM network inh 14 | RAM 5-FOA inactive
Cn1c(=O)c2c(ncn2CC(=O)OCC(=O)Nc2cccc(Cl)c2)n(C)c1=O	none (no result: Yeast growth inh, Measles CPE, Yeast lifespan up)
Cc1ccc(C(=O)O/N=C\c2ccc(N3CCCCC3)c([N+](=O)[O-])c2)cc1	RAM network inh 15.9 | RAM 5-FOA inactive
O=C(Nc1ccc(Oc2ccc3ccccc3c2)cc1)c1ccco1	RAM network inh 15 | RAM 5-FOA inactive
COc1ccc(OC)c2c1sc(=NC(=O)c1cccc(N3C(=O)CCC3=O)c1)n2C	none
O=C(/C=C/c1ccc(-c2ccccc2)o1)c1ccccc1	RAM network inh 11.4 | RAM 5-FOA inactive
Cc1c(NC(=O)COC(=O)C2(c3ccc(F)cc3)CCCC2)c(=O)n(-c2ccccc2)n1C	none (no result: Yeast growth inh, Measles CPE, Yeast lifespan up)
COc1ccc(NC(=O)COC(=O)[C@@H](NC(=O)c2c(F)cccc2F)C(C)C)cc1	none (no result: Yeast growth inh, Measles CPE, Yeast lifespan up)

Assay outcomes as filed in PubChem.
